In ChEMBL document CHEMBL4732104, “Discovery of bardoxolone derivatives as novel orally active necroptosis inhibitors” (Eur J Med Chem, 2021) one finds inhibition, EC50 and Activity data, which are given here for 19 compounds.

Data set [1] deals with HT-29. As to the kind of experiment: Anti-necroptotic activity in human HT-29 cells assessed as inhibition of TNFalpha/SM-164/Z-VAD-fmk (TSZ)-induced necroptosis by measuring increase in cell viability at 10 uM measured after 12 hrs by celltiter-glo luminescent cell viability assay. Type of data set: functional, cell-based. In outline: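 HT-29 cells in DMEM with 10% FBS at 37 °C, 5% CO2. Test agents at 10 μM, then TSZ stimulation for 12 h. Viability read by CellTiter-Glo luminescence.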
(In general: In ATP-based viability assays light output follows the ATP content of the culture.)

Another data set concerns L929. As to the kind of experiment: Anti-necroptotic activity in mouse L929 cells assessed as inhibition of TNFalpha/Z-VAD-fmk (TZ)-induced necroptosis by measuring increase in cell viability measured after 12 hrs by celltiter-glo luminescent cell viability assay. Type of data set: functional, cell-based. To be noted: L929, 12 h. Put shortly:
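Mouse L929 fibroblasts pretreated with test agent, then mouse TNF-α (20 ng/mL) plus z-VAD-fmk (20 μM). Incubation stated as 4 h in table footnote and 12 h in figure legend. CellTiter-Glo viability. EC50 ± SD from at least three independent repeats.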

For data set [2], the system named is HT-29. As to the kind of experiment: Anti-necroptotic activity in human HT-29 cells assessed as inhibition of TNFalpha/SM-164/Z-VAD-fmk (TSZ)-induced necroptosis by measuring increase in cell viability measured after 12 hrs by celltiter-glo luminescent cell viability assay. To be noted: for EC50: HT-29, 12 h. The class given is functional, cell-based. Put shortly:
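HT-29 cells pretreated with test agent across a concentration range, then TNF-α (20 ng/mL), Smac mimetic (10 nM) and z-VAD-fmk (20 μM) for 12–16 h. CellTiter-Glo viability. EC50 ± SD from at least three independent experiments.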

A further data set deals with Rattus norvegicus. As to the kind of experiment: Neuroprotective activity in middle cerebral artery occlusion-induced Sprague-Dawley rat model of ischemia-reperfusion injury assessed as reduction in cerebral infarct volume at 1 mg/kg by TTC staining based microscopic analysis relative to control. Type of data set: functional. Also noted: scale not given: the % may be the effect or the level left.

Data set [3] concerns HT-29. As to the kind of experiment: Anti-necroptotic activity in human HT-29 cells assessed as inhibition of TNFalpha/SM-164/Z-VAD-fmk (TSZ)-induced necroptosis by measuring cell viability at 10 uM preincubated for 30 mins followed by TSZ stimulation and measured after 16 hrs by celltiter-glo luminescent cell viability assay relative to control. The class given is functional. To be noted: time 16.5 hrs. Put shortly: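 HT-29 cells in DMEM with 10% FBS, 37 °C, 5% CO2. Compound pretreatment 30 min, then TNF-α 20 ng/mL, Smac mimetic and z-VAD-fmk 20 μM for 16 h. Viability by CellTiter-Glo luminescence, normalised to untreated control cells.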

Data set [4] relates to HT-29. As to the kind of experiment: Protection against TNFalpha/cycloheximide (TC)-induced apoptosis in human HT-29 cells assessed as increase in cell viability at 0.08 to 10 uM measured after 24 hrs by celltiter-glo luminescent cell viability assay. Type of data set: functional, cell-based. The settings on record: dose 0.08-10 µM. Put shortly:
(§1)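 HT-29 apoptosis induced by TNF-α 20 ng/mL plus Smac mimetic (20 h), or by TNF-α plus cycloheximide (24 h), with graded compound concentrations. Viability read by CellTiter-Glo luminescence; means ± S.D. of three independent experiments.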

Data set [5] has as its system HT-29. As to the kind of experiment: Protection against TNFalpha/SM-164 (TS)-induced apoptosis in human HT-29 cells assessed as increase in cell viability at 0.08 to 10 uM measured after 20 hrs by celltiter-glo luminescent cell viability assay. The class given is functional, cell-based. To be noted: dose 0.08-10 µM. Put shortly: as §1
Data set [6] has as its system HT-29. As to the kind of experiment: Anti-necroptotic activity in human HT-29 cells assessed as inhibition of TNFalpha/SM-164/Z-VAD-fmk (TSZ)-induced necroptosis by measuring reduction in plasma membrane rupture at 5 uM preincubated for 30 mins followed by TSZ stimulation and measured after 12 hrs by phase contrast microscopic analysis. The class given is functional, cell-based. To be noted: time 12.5 hrs. Put shortly: (§2)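 HT-29 cells pretreated with DMSO or compound, then stimulated with TNF-α, Smac mimetic and z-VAD-fmk for 12 h. Necrotic morphology (swelling, membrane rupture) viewed by phase contrast microscopy at 200×.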

The test system of data set [7] is HT-29. As to the kind of experiment: Anti-necroptotic activity in human HT-29 cells assessed as inhibition of TNFalpha/cycloheximide/Z-VAD-fmk (TCZ)-induced necroptosis by measuring increase in cell viability measured after 16 hrs by celltiter-glo luminescent cell viability assay. The class given is functional, cell-based.
In data set [8] the test system is HT-29. As to the kind of experiment: Cytotoxicity against human HT-29 cells assessed as reduction in cell viability at 10 uM by MTT assay. To be noted: ht-29, 10 µM. Type of data set: cell-based. On the technique in general: Formazan colour is commonly taken as a measure of viable cells.
The test system of data set [9] is HT-29. As to the kind of experiment: Anti-necroptotic activity in human HT-29 cells assessed as inhibition of TNFalpha/SM-164/Z-VAD-fmk (TSZ)-induced necroptosis by measuring reduction in cell swelling at 5 uM preincubated for 30 mins followed by TSZ stimulation and measured after 12 hrs by phase contrast microscopic analysis. The class given is functional, cell-based. The settings on record: time 12.5 hrs. Put shortly:
as §2

Calls of active or inactive are those of the source. The calls are words filed in the database; no cut-off is given here. Where only a bound is given, the exact number is not on record here.

For `C=CCNC1=C2C[C@@H](C)C[C@H](OC)[C@H](O)[C@@H](C)/C=C(\C)[C@H](OC(N)=O)[C@@H](OC)/C=C\C=C(/C)C(=O)NC(=CC1=O)C2=O`, in the data set with HT-29 [1], the inhibition entry is “Active”.

As for `CC(C)c1cc(C(=O)N2Cc3ccc(CN4CCN(C)CC4)cc3C2)c(O)cc1O`, in the data set with HT-29 [1], the inhibition result was “Active”.

For orientation: EC50 means the midpoint of the concentration-response curve. Consider `CC1(C)CC[C@]2(C(=O)N[C@@H]3CCCc4ccccc43)CC[C@]3(C)[C@H](C(=O)C=C4[C@@]5(C)C=C(C#N)C(=O)C(C)(C)[C@@H]5CC[C@]43C)[C@@H]2C1`, for which the 50% effective concentration (EC50) was 0.82 µM in the data set with L929 and 1.91 µM in the data set on HT-29 [2].

On to `CC1(C)CC[C@]2(C(=O)N[C@H]3CCCc4ccccc43)CC[C@]3(C)[C@H](C(=O)C=C4[C@@]5(C)C=C(C#N)C(=O)C(C)(C)[C@@H]5CC[C@]43C)[C@@H]2C1`, for which the concentration giving a half-maximal response (EC50) was 0.62 µM in the data set with L929 and 1.81 µM in the data set with HT-29 [2].

Turning to `CC1(C)CC[C@]2(NC(=O)C(C)(F)F)CC[C@]3(C)[C@H](C(=O)C=C4[C@@]5(C)C=C(C#N)C(=O)C(C)(C)[C@@H]5CC[C@]43C)[C@@H]2C1` [OMAVELOXOLONE], the EC50 in the data set with L929 came to 5.25 µM; in the data set with HT-29 [2] it was 1.41 µM.

`CC1(C)CC[C@]2(C(=O)NCCNC(=O)OC(C)(C)C)CC[C@]3(C)[C@H](C(=O)C=C4[C@@]5(C)C=C(C#N)C(=O)C(C)(C)[C@@H]5CC[C@]43C)[C@@H]2C1`: the EC50 amounted to 1.48 µM in the data set with L929 and 2.81 µM with HT-29 [2].

With `CC1(C)CC[C@]2(C(=O)O)CC[C@]3(C)C(=CC[C@@H]4[C@@]5(C)CC[C@H](O)C(C)(C)[C@@H]5CC[C@]43C)[C@@H]2C1` [OLEANOLIC_ACID], the EC50 in the data set on HT-29 [2] is above 10 µM.

In the case of `CC1(C)CC[C@]2(C(=O)n3cnc(-c4ccccn4)c3)CC[C@]3(C)[C@H](C(=O)C=C4[C@@]5(C)C=C(C#N)C(=O)C(C)(C)[C@@H]5CC[C@]43C)[C@@H]2C1`, the EC50 with L929 was 0.61 µM; in the data set with HT-29 [2] it was 0.29 µM.

`COC(=O)/C=C/C(=O)OC`: the inhibition entry in the data set on HT-29 [1] is “inactive”.

As to `COCCOC(=O)C1=C(C)NC(C)=C(C(=O)OC(C)C)C1c1cccc([N+](=O)[O-])c1` (stereo not drawn) [NIMODIPINE], in the data set with Rattus norvegicus, the Activity was found to be 26.8%.

In the case of `CC1(C)CC[C@]2(C(=O)O)[C@H](O)C[C@]3(C)C(=CC[C@@H]4[C@@]5(C)CC[C@H](O)C(C)(C)[C@@H]5CC[C@]43C)[C@@H]2C1`, the EC50 in the data set on HT-29 [2] was above 10 µM.

For the compound `COC(=O)[C@@]12OC[C@]34[C@H]([C@@H](O)[C@@H]1O)[C@@]1(C)CC(=O)C(O)=C(C)[C@@H]1C[C@H]3OC(=O)[C@H](OC(=O)C=C(C)C)[C@@H]24`, in the data set with HT-29 [1], the inhibition result is “inactive”.

For `CC1(C)CC[C@]2(C(=O)O)CC[C@]3(C)[C@H](C(=O)C=C4[C@@]5(C)C=C(C#N)C(=O)C(C)(C)[C@@H]5CC[C@]43C)[C@@H]2C1` [BARDOXOLONE], the Activity in the data set with HT-29 [3] is listed as above 100%; in the data set with HT-29 [8] it was “Toxic”. Also, the result in the data set with HT-29 [4] and with HT-29 [5] was inactive. The EC50 in the data set on L929 was above 10 µM; in the data set on HT-29 [2], 1.3 µM. In addition, the result with HT-29 [6] and in the data set with HT-29 [9] was Active. Besides, the inhibition entry with HT-29 [7] and with HT-29 [2] was “Dose-dependent effect” each time.

As to `COC(=O)[C@]12CCC(C)(C)C[C@H]1[C@H]1C(=O)C=C3[C@@]4(C)C=C(C#N)C(=O)C(C)(C)[C@@H]4CC[C@@]3(C)[C@]1(C)CC2` [BARDOXOLONE METHYL], the figures for the 50% effective concentration (EC50) in the data set with L929 and with HT-29 [2] were above 10 µM and 4.34 µM, respectively.

For `CCNC(=O)[C@]12CCC(C)(C)C[C@H]1[C@H]1C(=O)C=C3[C@@]4(C)C=C(C#N)C(=O)C(C)(C)[C@@H]4CC[C@@]3(C)[C@]1(C)CC2`, the EC50 was found to be 4.15 µM in the data set with L929 and 1.38 µM in the data set on HT-29 [2].

In the case of `CC1(C)CC[C@]2(C(=O)NC3CCCCC3)CC[C@]3(C)[C@H](C(=O)C=C4[C@@]5(C)C=C(C#N)C(=O)C(C)(C)[C@@H]5CC[C@]43C)[C@@H]2C1`, the EC50 in the data set with L929 was above 10 µM; with HT-29 [2], 1.3 µM.

In the case of `Cc1ccc(Nc2nccc(N(C)c3ccc4c(C)n(C)nc4c3)n2)cc1S(N)(=O)=O` [PAZOPANIB], the Activity in the data set on HT-29 [3] was above 80%.

For the compound `CC1(C)CC[C@]2(C(=O)NCc3ccccc3)CC[C@]3(C)[C@H](C(=O)C=C4[C@@]5(C)C=C(C#N)C(=O)C(C)(C)[C@@H]5CC[C@]43C)[C@@H]2C1`, the EC50 was found to be 1.03 µM in the data set on L929 and 1.63 µM in the data set with HT-29 [2].

As for `CC1(C)CC[C@]2(C(=O)n3ccnc3)CC[C@]3(C)[C@H](C(=O)C=C4[C@@]5(C)C=C(C#N)C(=O)C(C)(C)[C@@H]5CC[C@]43C)[C@@H]2C1`, the EC50 in the data set with L929 was 1.46 µM; in the data set with HT-29 [2], 2.1 µM.
